ChEMBL document CHEMBL3576784, “Azolylthioacetamide: A Highly Promising Scaffold for the Development of Metallo-β-lactamase Inhibitors” (ACS Med Chem Lett, 2015)

Biological target: Beta-lactamase (Aeromonas veronii, UniProt O31272)
Assay: Inhibition of Aeromonas veronii metallo-beta-lactamase ImiS expressed in Escherichia coli BL21(DE3) using imipenem substrate pre-incubated for 30 mins by Lineweaver-Burk plot method; call rule not given here
Outline: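 Purified enzyme; initial rates of imipenem hydrolysis followed by UV spectrophotometry (262 or 300 nm) in 50 mM Tris pH 7.0, 25 °C. Substrate 24–140 μM, inhibitor 0–10 μM. Rates in triplicate and averaged. Inhibition mode from Lineweaver–Burk plots. Ki from fits of initial velocity vs substrate concentration at each inhibitor level.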

Chain of Beta-lactamase (O31272 whole entry): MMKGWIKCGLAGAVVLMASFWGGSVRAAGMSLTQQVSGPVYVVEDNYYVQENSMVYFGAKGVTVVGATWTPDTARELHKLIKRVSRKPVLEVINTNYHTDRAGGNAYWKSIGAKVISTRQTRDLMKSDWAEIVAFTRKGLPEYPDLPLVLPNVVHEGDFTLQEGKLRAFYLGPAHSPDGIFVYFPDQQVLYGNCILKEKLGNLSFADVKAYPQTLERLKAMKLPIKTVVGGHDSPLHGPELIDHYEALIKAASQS

SMILES | Ki (read-out: Ki) [µM] | Ki
O=C(O)CCc1nnc(SCC(=O)Nc2ccc(Cl)cc2)[nH]1 | > 5000 | –
O=C(O)CCc1nnc(SCC(=O)Nc2ccccc2)[nH]1 | > 5000 | –
O=C(O)CCc1nnc(SCC(=O)Nc2nc3ccccc3[nH]2)[nH]1 | > 2500 | –
O=C(CSc1nnc(-c2ccccc2C(=O)O)[nH]1)NCc1ccccc1 | – | Not Active
O=C(CSc1nnc(-c2ccccc2C(=O)O)[nH]1)Nc1nc2ccccc2[nH]1 | 3.6 | –
O=C(O)CCCc1nnc(SCC(=O)Nc2nc3ccccc3[nH]2)[nH]1 | – | Not Active
O=C(O)CCc1nnc(SCC(=O)Nc2nc3ccccc3s2)[nH]1 | – | Not Active

Continued, values first:

Ki (read-out: Ki) [µM] | Ki | SMILES
2.3 | – | O=C(CSc1nnc(-c2ccccc2C(=O)O)[nH]1)Nc1ccccc1Cl
1.4 | – | O=C(CSc1nnc(-c2ccccc2C(=O)O)[nH]1)Nc1ccc(Cl)cc1
1.8 | – | O=C(CSc1nnc(-c2ccccc2C(=O)O)[nH]1)Nc1ccccc1
2.2 | – | O=C(CSc1nnc(-c2ccccc2C(=O)O)[nH]1)Nc1ccc([N+](=O)[O-])cc1
2.7 | – | O=C(CSc1nnc(-c2ccccc2C(=O)O)[nH]1)Nc1ccccc1[N+](=O)[O-]
2.4 | – | O=C(CSc1nnc(-c2ccccc2C(=O)O)[nH]1)Nc1cccc(Cl)c1
1.9 | – | O=C(CSc1nnc(-c2ccccc2C(=O)O)[nH]1)Nc1cccc([N+](=O)[O-])c1
1.2 | – | O=C(CSc1nnc(-c2ccccc2C(=O)O)[nH]1)Nc1nc2ccccc2s1
